Source: PubChem (several laboratories)
Sampled rows, rich in hits. Any-hit rate of the full collection: about 4%.
KCNK3 block – human KCNK3 channel inhibition, primary screen. AID 602410. CHO-KCNK3 thallium flux, FluxOR fluorescence; stronger effect = lower value. B-score at 10 µM. 340,000 compounds, 0.84% hits. O14649;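 active = B-score under library mean minus 4 SD, starting fluorescence ratio at most library mean plus 5 SD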;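 also: more negative B-score means stronger inhibition of thallium flux through KCNK3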
KCNQ1 inh – blocks the human KCNQ1 potassium channel. P51787. CHO-K1 KCNQ1, FluxOR thallium flux fluorescence; stronger effect = higher value. B-score at 10 µM. 310,000 compounds, 1.3% hits;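 active = compounds whose thallium flux B-score, printed positive for inhibition, exceeds three library SD while starting fluorescence stays within three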;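 also: channel opened by potassium depolarization with thallium stimulus after 20 min compound exposure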
Target sequence (P51787 whole entry, looked up): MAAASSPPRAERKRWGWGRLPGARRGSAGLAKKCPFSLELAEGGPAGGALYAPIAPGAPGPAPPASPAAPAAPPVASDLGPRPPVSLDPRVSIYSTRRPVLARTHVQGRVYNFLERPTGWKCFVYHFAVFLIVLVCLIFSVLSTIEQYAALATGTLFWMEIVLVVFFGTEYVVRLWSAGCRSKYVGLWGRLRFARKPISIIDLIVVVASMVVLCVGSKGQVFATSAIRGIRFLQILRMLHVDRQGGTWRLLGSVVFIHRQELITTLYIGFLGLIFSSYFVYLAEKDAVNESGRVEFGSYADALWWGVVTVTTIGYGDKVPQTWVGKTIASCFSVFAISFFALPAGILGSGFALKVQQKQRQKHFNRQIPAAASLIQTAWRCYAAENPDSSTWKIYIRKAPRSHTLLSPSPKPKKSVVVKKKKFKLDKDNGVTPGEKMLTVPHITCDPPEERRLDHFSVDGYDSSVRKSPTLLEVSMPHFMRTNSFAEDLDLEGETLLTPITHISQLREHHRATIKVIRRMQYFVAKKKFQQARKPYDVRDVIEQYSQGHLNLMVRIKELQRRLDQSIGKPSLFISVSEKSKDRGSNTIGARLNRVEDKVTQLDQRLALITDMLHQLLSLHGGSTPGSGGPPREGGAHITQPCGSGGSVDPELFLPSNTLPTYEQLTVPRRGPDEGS
KCNK9 block – human KCNK9 channel inhibition | Q9NPC2 | HEK293 KCNK9, FluxOR thallium flux fluorescence; stronger effect = lower value | B-score at 10 µM | 310,000 compounds, 1.2% hits;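 active = ratio B-score over 3 SD below the library mean, with starting fluorescence within 5 SD of its mean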;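 also: negative B-score means less thallium flux so channel inhibition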
KCNQ1 act – human KCNQ1 channel potentiation or activation | P51787 | CHO-K1 KCNQ1, thallium flux FluxOR fluorescence; stronger effect = higher value | B-score at 10 µM | 310,000 compounds, 0.35% hits | AID 2648;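 active = fluorescence ratio B-score, a plate-corrected score, at least three library SD, with initial intensity B-score within 5 SD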
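System: CHO-K1 cells stably expressing KCNQ1 / Medium: assay buffer for compound exposure, DMSO matched across wells / Reagent: thallium- and potassium-containing depolarizing buffer / Compound: one concentration, matched DMSO / Incubation: 20 min compound pretreatment at room temperature / Measured by: kinetic FluxOR fluorescence, 10 s baseline plus 110 s post-stimulus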
PHOSPHO1 block – inhibitors of human PHOSPHO1 phosphatase; inhibition, % at 13.3 µM; 290,000 compounds, 1.1% hits; recombinant PHOSPHO1, absorbance phosphatase assay; Q8TCT1; in the data active = inhibition above about 60%
hERG rescue – hERG (human) protection from proarrhythmic block. CHO-hERG, FluxOR thallium flux, dofetilide IC70 present. 310,000 compounds, 0.51% hits. AID 1511. activation (rescue from dofetilide block), less the hit threshold, % at 10 µM. Q12809;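 active = activation above the mean of controls blocked by dofetilide plus 5 SD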;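 also: thallium influx through hERG after potassium depolarization seen as dye fluorescence rise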
KCNQ1 block val – reconfirmed blocker of the human KCNQ1 potassium channel. shares compounds with KCNQ1 inh. KCNQ1 cell line, FluxOR thallium flux fluorescence. inhibition, % at 10 µM. 1,600 compounds, 93% hits;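 active = primary screen active, with duplicate mean exceeding buffer control mean plus 3 SD of buffer wells, cut at about 28% in these data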
CHO Tl flux – activity in parental CHO cells lacking KCNQ1; shares compounds with KCNQ1 inh; parental CHO-K1, FluxOR thallium flux fluorescence ratio; stronger effect = lower value; zero means no signal rise above baseline; fluorescence ratio (Tl flux) at 10 µM; 1,600 compounds, 21% hits;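 active = mean of duplicate thallium-flux fluorescence ratios in parental host cells more than 5 SD below the buffer control mean, cut at about 0.38 in these data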;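 also: ratio is peak minus minimum fluorescence divided by baseline fluorescence; actives read low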
KCNQ1 ephys val – human KCNQ1 inhibition validated by electrophysiology; shares compounds with KCNQ1 inh; KCNQ1-CHO cells, automated patch clamp current; calls only at 10 µM; 490 compounds, 20% hits; AID 624120;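 active = KCNQ1 current drop exceeding 3 SD of negative control wells, seen in both duplicate runs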;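 also: steady state current during a 2 s step from -80 to +40 mV; negative values mean current inhibition and positive values mean potentiation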
KCNQ2 spec – KCNQ1 inhibitor that also blocks rat KCNQ2 channel | shares compounds with KCNQ1 inh | KCNQ2 cells, FluxOR thallium flux fluorescence | inhibition, % at 10 µM | 1,600 compounds, 71% hits | AID 651746;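 active = mean percent inhibition of the KCNQ2 thallium signal more than 5 SD above the buffer-only control wells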;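 also: KCNQ2 expressed in CHO cells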
KCNQ1-KCNE1 inh – KCNQ1 inhibitor that also blocks human KCNQ1/KCNE1 channel; shares compounds with KCNQ1 inh; KCNQ1/KCNE1 cells, FluxOR thallium flux fluorescence; inhibition, % at 10 µM; 1,600 compounds, 77% hits;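 active = mean percent inhibition of duplicate wells above the buffer-only control mean plus 3 SD of those controls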
A number is an active result; - = inactive; . = no result given; + = active, no number.

SMILES | KCNK3 block | KCNQ1 inh | KCNK9 block | KCNQ1 act | PHOSPHO1 block | hERG rescue | KCNQ1 block val | CHO Tl flux | KCNQ2 spec | KCNQ1-KCNE1 inh | others
CCn1c(/C=C2/C(=O)N(C)c3ccccc32)nc2ccccc2c1=O | - | - | - | - | - | - | . | . | . | .
COc1ccccc1C(=O)N1CCCC(c2nc(-c3cc(OC)c(OC)c(OC)c3)no2)C1 (stereo unspecified) | - | - | - | - | - | - | . | . | . | .
Cc1ccc(C(=O)NCc2nnc(SCC(=O)Nc3sc4c(c3C#N)CCCC4)n2C)cc1 | - | - | - | - | - | - | . | . | . | .
Clc1cc(Br)ccc1OCCCNCc1ccccc1 | - | 7 | - | - | - | - | 67.5 | - | 90.0% | -
Nn1c(Cc2cccc3ccccc23)nnc1SCCOc1ccc(Br)cc1 | - | - | - | - | - | - | . | . | . | .
O=C(Nc1ccccc1F)Nc1cccc2ccc(O)cc12 | - | 9 | - | - | - | - | 80.5 | - | 64.3% | -
COc1ccc(-c2csc(NC(=O)c3ccccc3NS(=O)(=O)c3ccc(F)c(F)c3)n2)cc1 | - | 6 | -6.8 | - | - | - | 64 | - | - | 92%
CC(C)(C)C(=O)Cn1c(=N)n(Cc2ccccc2)c2ccccc21 | - | 7 | - | - | - | - | 86.0 | - | 113.7% | 90.0%
COc1ccc(OC)c(NC=C2C(=O)OC3(CCCCC3)OC2=O)c1 | - | - | - | - | - | - | . | . | . | .
COc1ccc(CN2C(=O)c3ccccc3C2=O)cc1 | - | - | - | - | - | - | . | . | . | .
O=C(c1cc(COc2cccc3cnccc23)on1)N1CCCC(CCCO)C1 (stereo unspecified) | - | 14 | - | - | 62.8 | - | 108.5 | - | 92.3% | 44.5% | KCNQ1 ephys val=-
CCN(CC)c1ccc(N2C(=O)C3CCCCC3C2=O)cc1[N+](=O)[O-] (stereo unspecified) | - | - | - | - | - | - | . | . | . | .
N#Cc1c(C(F)(F)F)cc(=O)n2c1[nH]c1ccccc12 | - | 6 | - | - | - | - | 38 | - | 107% | -
Cc1ccc2cc(CN(CC3CCCO3)C(=S)NCc3ccco3)c(=O)[nH]c2c1 (stereo unspecified) | - | - | - | - | - | - | . | . | . | .
Cc1cccc(NC(=S)N(C)Cc2cn(C)c3ccccc23)c1 | - | - | - | - | - | - | . | . | . | .
CN1CCN(C2=Cc3ccc(Cl)cc3Sc3ccc(F)cc32)CC1 | - | 6 | - | - | - | - | 173.0 | - | 116.0% | 188.5% | KCNQ1 ephys val=-
COc1ncnc2c1sc1nc(-c3ccccc3)c3c(c12)CCCC3 | - | 10 | - | - | - | - | 103 | - | 96% | 131% | KCNQ1 ephys val=-
COc1cc(/C=C(/C#N)C(=O)NC(C)c2ccccc2)cc(OC)c1O (stereo unspecified) | - | - | - | - | - | - | . | . | . | .
Cc1cc(Cl)c2oc(C(=O)NC3CCC(O)CC3)c(C)c2c1 (stereo unspecified) | - | - | - | - | - | - | . | . | . | .
Fc1ccc(CNC(=S)Nc2ccc(OC(F)F)cc2)cc1 | - | 7 | - | - | - | - | 56 | - | - | 40%
Cc1ccc2c(c1)C(=O)CC(c1ccc3c(c1)OCCO3)O2 (stereo unspecified) | - | - | - | - | - | - | . | . | . | .
Cc1ccc(-n2c(-c3ccc(Br)cc3)c[n+]3c2CCc2ccc4cccnc4c2-3)cc1 | -11.4 | 19 | - | - | - | - | 136.0 | 0.317 | 120.3% | 183.5%
CCOC(=O)C(C(=O)OCC)c1cc(Br)c2noc3c2c1C(=O)c1ccccc1-3 | - | 16 | - | - | - | - | 183.0 | 0.148 | - | -
COc1cc(/C=N/N(c2ccccc2)c2ccccc2)ccc1O | - | 11 | - | - | . | - | . | . | . | .
COc1ccc(OCC(=O)Nc2nccs2)cc1 | - | 7 | - | - | - | - | - | - | - | -
SMILES | KCNK3 block | KCNQ1 inh | KCNK9 block | KCNQ1 act | PHOSPHO1 block | hERG rescue | KCNQ1 block val | CHO Tl flux | KCNQ2 spec | KCNQ1-KCNE1 inh | others
Fc1ccccc1-c1nc(-c2ccc(Cl)cc2)no1 | - | - | - | - | . | - | . | . | . | .
NCC12CC3CC(C1)CC(c1ccc(Br)cc1)(C3)C2 | - | 6 | - | - | - | - | 66.0 | - | - | 124.0%
Cc1ccccc1CSc1ccc(-c2ccc3c(c2)OCO3)nn1 | - | 7 | - | - | - | - | 132 | 0.36 | 106% | 156%
Cc1ccc(S(=O)(=O)N(CC(=O)N2CCC(C)CC2)c2ccccc2)cc1 | - | - | - | - | - | - | . | . | . | .
S=C(NCc1ccco1)Nc1ccc(Oc2ccccc2)cc1 | - | 8 | - | - | - | - | 45.0 | - | 59.3% | 66.0%
CCC(C)Nc1nc(-c2cccc(OC)c2O)nc2ccccc12 (stereo unspecified) | -11.7 | 11 | - | - | - | - | 125.0 | 0.309 | - | 139.0%
CCN(CC)S(=O)(=O)c1ccc(C)c(NC(=S)N2CCN(c3ccccn3)CC2)c1 | - | - | - | - | - | - | . | . | . | .
O=C(O)c1ccccc1C(=O)NNC(=O)C(c1ccccc1)c1ccccc1 | - | - | - | - | - | - | . | . | . | .
COc1ccc(N(CC(=O)NCCSc2ccccn2)S(=O)(=O)c2ccccc2)cc1Cl | - | - | - | - | - | - | . | . | . | .
CC(C)(CNC(=O)c1ccc(S(=O)(=O)N2CCCC2)cc1)N1CCOCC1 | - | - | - | - | - | - | . | . | . | .
CCOC(=O)C1(Cc2ccccc2)CCN(Cc2cnn(C(C)C)c2)CC1 | - | - | - | - | - | - | . | . | . | .
CC(=O)c1c(C)n(-c2ccccc2Br)c2ccc(O)cc12 | - | - | - | - | - | - | . | . | . | .
CCc1ccccc1N1CCN(S(=O)(=O)c2ccc(F)c(C)c2)CC1 | - | 7 | - | - | - | - | 91.0 | - | 80.0% | 91.0% | KCNQ1 ephys val=-
Cc1cc(=O)[nH]c2c(C)c(N)ccc12 | - | - | - | - | - | - | . | . | . | .
COC(=O)c1ccccc1NC(=O)COC(=O)c1ccccc1N=Nc1ccc(N(C)C)cc1 | - | - | - | - | - | - | . | . | . | .
CCOC(=O)N1CCN(C(=O)c2cc(OCC)c(OCC)c(OCC)c2)CC1 | - | - | - | - | - | - | . | . | . | .
